Active and inactive are the calls of the source. The rule behind the calls is not given here.
Tests used:
[1] = tested on: Human immunodeficiency virus 1; test: Antiviral activity against HIV-1 subtype D V022818 infected in human MT4 cells assessed as inhibition of viral replication relative to HIV-1 3B; type: functional
In short: (§1)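 MT-4 cells (3 x 10^4/well) infected with site-directed mutants or recombinant clinical isolates (200 TCID50/well) with drug, cultured 3 to 5 days. Viability read by MTT colorimetric antivirogram assay. IC50 by nonlinear regression; fold change = IC50 for the test isolate / IC50 for wild-type HIV-1 IIIB tested in parallel (mean or median).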

[2] = tested on: Human immunodeficiency virus 1; test: Antiviral activity against HIV-1 subtype CRF02_AG V022825 infected in human MT4 cells assessed as inhibition of viral replication relative to HIV-1 3B; type: functional; in short: as §1
[3] = tested on: Human immunodeficiency virus 1; test: Antiviral activity against HIV-1 subtype CRF01_AE V022822 infected in human MT4 cells assessed as inhibition of viral replication relative to HIV-1 3B; type: functional; in short: as §1
[4] = tested on: Human immunodeficiency virus 1; test: Antiviral activity against HIV-1 subtype B V022814 infected in human MT4 cells assessed as inhibition of viral replication relative to HIV-1 3B; type: functional; in short: as §1
[5] = tested on: Human immunodeficiency virus 1; test: Antiviral activity against HIV-1 Bal infected in 1 hr compound pretreated human ectocervical explant tissue assessed as inhibition of viral replication by RT-PCR; type: functional, organism-based
In short: (§2)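 Ectocervical explants were pretreated with drug for 1 h, then exposed to HIV-1BaL (two 50% tissue infectious doses, about 10^4 TCID50 on PM-1) for 2 h at 37°C with drug present. Explants were washed and cultured overnight, then cultured separately for 10 days. Tissue was proteinase K-digested and proviral LTR DNA measured by multiplex qPCR against β-actin (10 copies/10^5 cells sensitivity). Two donors, triplicate.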

[6] = tested on: Human immunodeficiency virus 1; test: Antiviral activity against HIV-1 subtype CRF05_DF V022824 harboring NNRTI V106I mutant infected in human MT4 cells assessed as inhibition of viral replication relative to HIV-1 3B; type: functional; in short: as §1
[7] = tested on: Human immunodeficiency virus 1; test: Antiviral activity against HIV-1 subtype CRF01_AE V022820 infected in human MT4 cells assessed as inhibition of viral replication relative to HIV-1 3B; type: functional; in short: as §1
[8] = tested on: Human immunodeficiency virus 1; test: Antiviral activity against HIV-1 subtype B V022813 infected in human MT4 cells assessed as inhibition of viral replication relative to HIV-1 3B; type: functional; in short: as §1
[9] = Cytotoxicity against human PM1 cells after 24 hrs by MTT assay; type: cell-based
In short: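 Uninfected PM-1 or TZM-bl cells were exposed to drug and viability measured by MTT dye reduction as a percentage of untreated controls. CC50 was derived by nonlinear regression.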

[10] = tested on: Human immunodeficiency virus 1; test: Antiviral activity against HIV-1 Bal infected in 24 hrs 10 nM compound pretreated human ectocervical explant tissue assessed as prolonged inhibition of viral infection post compound removal; type: functional
In short: (§3)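 Ectocervical explants were exposed to drug (0.01–10 µM) for 2 or 24 h at 37°C and washed. They received HIV-1BaL (2 h) on day 0, 2, 4 or 6 after drug removal, with no drug present. Read-outs at 10 days post-exposure: explant p24 ELISA, tissue proviral DNA by qPCR, and p24 in migratory cell–PM-1 cocultures. Three donors (2 h) or two donors (24 h), triplicate.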

[11] = tested on: Human immunodeficiency virus 1; test: Antiviral activity against HIV-1 SM030 harboring NNTRI 100I mutant infected in human MT4 cells assessed as inhibition of viral replication relative to HIV-1 3B; type: functional; in short: as §1
[12] = tested on: Human immunodeficiency virus 1; test: Antiviral activity against HIV-1 Bal infected in human PM1 cells assessed as inhibition of transmission of virus to premissive T cells at 100 nM
[13] = tested on: Human immunodeficiency virus 1; test: Antiviral activity against HIV-1 RF infected in human PM1 cells after 7 days by RT assay; type: functional, organism-based; conditions: Human immunodeficiency virus 1, RF, PM1, 168 h
In short: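 PM-1 cells (4 x 10^4/well) were infected with HIV-1BaL or HIV-1RF (200 TCID50/ml) and cultured 7 days with drug. Replication was measured as reverse transcriptase in supernatant versus untreated wells. IC50 was obtained by nonlinear regression.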

[14] = tested on: Human immunodeficiency virus 1; test: Antiviral activity against HIV-1 Bal infected in 2 hrs 10000 nM compound pretreated human ectocervical explant tissue assessed as prolonged inhibition of viral infection post compound removal measured after 4 days post compound removal; type: functional; in short: as §3
[15] = tested on: Human immunodeficiency virus 1; test: Antiviral activity against HIV-1 subtype H V029523 harboring NNRTI K101Q and V179I mutant infected in human MT4 cells assessed as inhibition of viral replication relative to HIV-1 3B; type: functional; in short: as §1
[16] = tested on: Human immunodeficiency virus 1; test: Antiviral activity against HIV-1 Bal infected in 24 hrs 100 to 1000 nM compound pretreated human ectocervical explant tissue assessed as prolonged inhibition of viral infection post compound removal measured after 2 days post compound removal; type: functional; in short: as §3
[17] = tested on: Human immunodeficiency virus 1; test: Antiviral activity against HIV-1 subtype B V022807 infected in human MT4 cells assessed as inhibition of viral replication relative to HIV-1 3B; type: functional
In short: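 Recombinant clinical HIV-1 isolates (200 TCID50/well) were tested in MT-4 cells (3 x 10^4/well) over 3–5 days, with an MTT viability read-out. IC50 was fitted by nonlinear regression. Fold change is the isolate IC50 divided by the HIV-1IIIB IC50, tested in parallel.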

[18] = tested on: Human immunodeficiency virus 1; test: Antiviral activity against HIV-1 SM034 harboring NNTRI 188L mutant infected in human MT4 cells assessed as inhibition of viral replication relative to HIV-1 3B; type: functional; in short: as §1
[19] = tested on: Human immunodeficiency virus 1; test: Antiviral activity against HIV-1 subtype H V022827 harboring NNRTI V179I mutant infected in human MT4 cells assessed as inhibition of viral replication relative to HIV-1 3B; type: functional; in short: as §1
[20] = tested on: Human immunodeficiency virus 1; test: Antiviral activity against HIV-1 3B infected in human MT4 cells after 3 to 5 days by MTT assay; conditions: Human immunodeficiency virus 1, 3B, MT4, 72 to 120 h
[21] = Cytotoxicity against human MT4 cells after 24 hrs by MTT assay; type: cell-based
[22] = tested on: Human immunodeficiency virus 1; test: Antiviral activity against HIV-1 subtype O V029524 harboring NNRTI A98G, V179E and Y181C mutant infected in human MT4 cells assessed as inhibition of viral replication relative to HIV-1 3B; type: functional; in short: as §1
[23] = Selectivity index, ratio of CC50 for human PM1 cells to IC50 for HIV-1 RF; type: functional
In short: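 Selectivity index is CC50/IC50, using values determined in the same time period. CC50 was measured by MTT for TZM-bl and PM-1 cells and by trypan blue exclusion after 14 days for macrophages. Both were fitted by nonlinear regression.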

[24] = tested on: Human immunodeficiency virus 1; test: Antiviral activity against HIV-1 Bal infected in 1 hr compound pretreated human ectocervical explant tissue assessed as inhibition of viral replication at 0.1 nM by RT-PCR; type: functional, organism-based; in short: as §2
[25] = tested on: Human immunodeficiency virus 1; test: Antiviral activity against HIV-1 Bal infected in human PM1 cells assessed as inhibition of transmission of virus to premissive T cells at 10 uM; type: functional; conditions: Human immunodeficiency virus 1, Bal
In short: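 Explants were pretreated with drug for 1 h, then exposed to HIV-1BaL for 2 h with drug present and washed. Cells that migrated out overnight were washed and cocultured with PM-1 cells (4 x 10^4/well) for about 10 days. Transfer was read as p24 by ELISA in coculture supernatant (detection limit 300 pg/ml). Two donors, triplicate.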

## Cc1cc(C)c(Nc2ccnc(Nc3ccc(C#N)cc3)n2)c(C)c1 [DAPIVIRINE]
[1]
  Ratio IC50: 1.4
[2]
  Ratio IC50: 0.8
[3]
  Ratio IC50: 0.9
[4]
  Ratio IC50: 0.8
[5]
  Activity: Dose-dependent effect
[5]; Human immunodeficiency virus 1, Bal
  IC50: 0.2 nM
[6]
  Ratio IC50: 0.7
[7]
  Ratio IC50: 0.9
[8]
  Ratio IC50: 0.7
[9]
  CC50 at 24 h: 11000 nM
[10]
  inhibition (INH): 90%
[11]
  Ratio IC50: 18
[12]
  inhibition: Active
[13]
  IC50: 2.4 nM
[14]
  inhibition (INH): 90%
[15]
  Ratio IC50: 1.4
[16]
  inhibition (INH): 90%
[17]
  Ratio IC50: 1.1
[18]
  Ratio IC50: 47
[19]
  Ratio IC50: 0.9
[20]
  IC50: 0.9 nM
[21]
  CC50 at 24 h: 2150 nM
[22]
  Ratio IC50: 150
[23]
  Selectivity Index: 4583
[24]
  inhibition: Active
[25]
  inhibition at 10 µM: > 90%
